The subject of test [1] is Canis familiaris. In words: Effective dose required for the maximum heart rate in anesthetized dogs. The format is functional. To be noted: Canis lupus familiaris. The essentials: (§1)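 Anesthetized dogs on pentobarbital (20 mg/kg iv, then 2 mg/kg iv every 30 min), ventilated with 40% O2 in air. Left hind limb pump-perfused from the abdominal aorta, heparin 500 IU/kg iv. HR from a lead II ECG-driven cardiotachometer. Arterial pCO2 held at 34-42 mmHg and pH 7.35-7.43. Cumulative iv doses in saline. ED50 taken from dose-response curves of peak HR or HLPP change.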

Test [2] is filed under the species Canis familiaris. The test is described as follows: Selectivity is expressed as the ratio of ED50 on hind limb perfusion pressure to the ED50 on heart rate. The test is classed as functional, Canis lupus familiaris. Put shortly: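 Cardioselectivity is the ratio of ED50 for HLPP to ED50 for HR. Both come from cumulative iv dose-response curves in pentobarbital-anesthetized dogs with a pump-perfused hind limb and a cardiotachometer reading HR.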

Test [3] deals with Canis familiaris. In words: Effective dose required for the maximum hind limb perfusion pressure(HLPP) in anesthetized dogs. The test is classed as functional. To be noted: Canis lupus familiaris, Hindlimb. Put shortly: as §1
The species named for test [4] is Canis familiaris. In words: Intrinsic sympathomimetic activity (ISA), calculated as the percent of maximum change in hind limb perfusion pressure (HLPP). The test is classed as functional, Canis lupus familiaris, Hindlimb. Put shortly:
(§2)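 Same anesthetized, ventilated dog preparation with a pump-perfused left hind limb. An isoproterenol curve was run first. About 45 min later, once HR and HLPP had returned to control, cumulative iv doses of test compound in saline were given. ISA is the maximum HR or HLPP change produced by the compound, expressed as a percentage of the isoproterenol maximum.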

For test [5], the species on record is Canis familiaris. In words: Intrinsic sympathomimetic activity (ISA, calculated as the percent of maximum change in heart rate (HR). The format is functional, Canis lupus familiaris. The essentials: as §2

As usually defined, the ED50 is the dose at which the effect has come halfway, by size or by number of responders. Lower therefore signals an effect at a small dose.

On to `O=C(Cc1ccccc1)NCCNCC(O)COc1ccc(O)cc1.O=C(O)C(=O)O` (stereo not given), for which the values for the ED50 in test [1] and in test [3] were 0.027 µmol/kg and 0.09 µmol/kg, respectively. In test [2], the Selectivity is recorded as 3.3. Further, the ISA in test [4] and in test [5] was 40% throughout.
Consider `CC(C)C(=O)NCCNCC(O)COc1cccc(O)c1.O=C(O)C(=O)O` (stereo not given), for which the ED50 in test [1] came out at 0.209 µmol/kg; in test [3], 0.26 µmol/kg. Further, the Selectivity in test [2] came to 1.2. The values for the ISA in test [4] and in test [5] were 33% and 25%, respectively.
Taken in the same sequence, the figures for `CCN(CC)C(=O)NCCNCC(O)COc1ccc(O)cc1.O=C(O)C(=O)O` (stereo not given) were 0.037 µmol/kg, 0.036 µmol/kg, 10, 18% and 28%.
The matching figures for `CN(C)S(=O)(=O)NCCNCC(O)COc1ccc(O)cc1.O=C(O)C(=O)O` (stereo not given): 0.069 µmol/kg, 0.175 µmol/kg, 2.5, 80% and 80%.
Consider `CC(C)NCC(O)c1ccc(O)c(CO)c1` (stereo not given), for which the median effective dose (ED50) in test [1] was determined as 0.222 µmol/kg; in test [3], 0.009 µmol/kg. Also, in test [2], the Selectivity was determined as 0.04. Moreover, the ISA in test [4] and in test [5] was 100% each time.
For `CC(C)NCC(O)c1ccc(O)cc1` (stereo not given) [DETERENOL], the ED50 in test [1] is 0.01 µmol/kg; in test [3], 0.077 µmol/kg. Further, the Selectivity in test [2] was found to be 7.7. In addition, the ISA in test [4] is reported as 55%; in test [5], 88%.
Taken in the same sequence, the figures for `CC(C)NCC(O)c1ccc(O)c(O)c1` (stereo not given) [ISOPROTERENOL] were 0.0014 µmol/kg, 0.0008 µmol/kg, 0.5, 100% and 100%.
The matching figures for `CC(C)NCC(O)c1cc(O)cc(O)c1` (stereo not given) [METAPROTERENOL]: 0.014 µmol/kg, 0.014 µmol/kg, 1, 100% and 83%.
Consider `CC(C)NCC(O)c1cccc(O)c1` (stereo not given) [METATEROL], for which the ED50 in test [1] came to 0.071 µmol/kg; in test [3] it was 0.138 µmol/kg. Further, the Selectivity in test [2] worked out at 1.9. Further, the ISA in test [4] and in test [5] was 100% throughout.
Take `O=C(NCCNCC(O)COc1ccc(O)cc1)N1CCOCC1` (stereo not given) [XAMOTEROL]: the figures for the ED50 in test [1] and in test [3] were 0.012 µmol/kg and greater than 3 µmol/kg, respectively. Moreover, the Selectivity in test [2] is greater than 250. The ISA in test [4] is 0%; in test [5], 50%.

The values are drawn from ChEMBL document CHEMBL1121799, “Beta-adrenoceptor stimulant properties of amidoalkylamino-substituted 1-aryl-2-ethanols and 1-(aryloxy)-2-propanols” (1981).
